Laboratory results published in ChEMBL document CHEMBL1681705, “Optimisation of ITK inhibitors through successive iterative design cycles” (Bioorg Med Chem Lett, 2011).

Tests used:
[1] = molecular target: Serine/threonine-protein kinase SIK1 (Homo sapiens) (UniProt P57059); assay: Inhibition of SIK at 0.1 uM; values are per cent of control
[2] = molecular target: T1, Tyrosine-protein kinase ZAP-70 (Homo sapiens) (UniProt P43403); assay: Inhibition of ZAP70 at 0.1 uM; values are per cent of control
T1 sequence (whole entry): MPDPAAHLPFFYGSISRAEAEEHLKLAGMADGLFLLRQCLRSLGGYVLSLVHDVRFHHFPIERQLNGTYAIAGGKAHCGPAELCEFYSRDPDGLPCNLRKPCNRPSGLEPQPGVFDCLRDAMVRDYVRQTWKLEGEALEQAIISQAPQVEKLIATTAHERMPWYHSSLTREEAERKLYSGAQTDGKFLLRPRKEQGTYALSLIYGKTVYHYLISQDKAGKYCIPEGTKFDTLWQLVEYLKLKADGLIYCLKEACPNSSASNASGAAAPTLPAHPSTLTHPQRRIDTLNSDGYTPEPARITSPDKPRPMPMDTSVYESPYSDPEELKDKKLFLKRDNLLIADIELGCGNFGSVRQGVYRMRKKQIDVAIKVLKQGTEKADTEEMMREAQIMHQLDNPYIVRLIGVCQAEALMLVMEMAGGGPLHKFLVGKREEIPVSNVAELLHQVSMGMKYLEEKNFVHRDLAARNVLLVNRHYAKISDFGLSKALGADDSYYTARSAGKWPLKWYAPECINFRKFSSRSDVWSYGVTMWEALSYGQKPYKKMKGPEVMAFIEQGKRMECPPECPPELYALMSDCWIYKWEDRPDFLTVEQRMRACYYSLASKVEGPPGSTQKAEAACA

[3] = molecular target: BDNF/NT-3 growth factors receptor (Homo sapiens) (UniProt Q16620); assay: Inhibition of TrkB at 0.1 uM; values are per cent of control
[4] = molecular target: T2, Inhibitor of nuclear factor kappa-B kinase subunit beta (Homo sapiens) (UniProt O14920); assay: Inhibition of IKK-beta at 0.1 uM; values are per cent of control
T2 sequence (whole entry): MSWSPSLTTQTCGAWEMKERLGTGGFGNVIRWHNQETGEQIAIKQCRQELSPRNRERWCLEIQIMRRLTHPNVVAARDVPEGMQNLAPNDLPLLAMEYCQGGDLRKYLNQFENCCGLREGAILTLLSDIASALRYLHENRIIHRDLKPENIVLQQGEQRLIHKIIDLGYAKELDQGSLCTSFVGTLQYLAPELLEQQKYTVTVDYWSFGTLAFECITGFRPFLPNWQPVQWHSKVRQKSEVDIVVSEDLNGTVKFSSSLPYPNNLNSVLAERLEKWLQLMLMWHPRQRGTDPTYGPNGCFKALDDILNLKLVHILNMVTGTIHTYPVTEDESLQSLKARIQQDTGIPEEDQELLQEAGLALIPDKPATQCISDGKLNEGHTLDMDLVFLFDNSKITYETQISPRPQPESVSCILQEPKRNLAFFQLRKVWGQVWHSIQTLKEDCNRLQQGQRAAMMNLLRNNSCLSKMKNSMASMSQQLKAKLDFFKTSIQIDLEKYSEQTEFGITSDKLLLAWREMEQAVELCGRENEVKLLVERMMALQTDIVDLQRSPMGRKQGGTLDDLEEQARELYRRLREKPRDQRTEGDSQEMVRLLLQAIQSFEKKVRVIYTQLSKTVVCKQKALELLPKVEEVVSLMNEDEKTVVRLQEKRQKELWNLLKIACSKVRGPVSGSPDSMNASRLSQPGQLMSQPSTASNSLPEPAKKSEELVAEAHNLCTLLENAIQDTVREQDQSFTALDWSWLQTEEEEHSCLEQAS

[5] = molecular target: Ribosomal protein S6 kinase alpha-4 (Homo sapiens) (UniProt O75676); assay: Inhibition of MSK2 at 1 uM
In short: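 Single-point screen within a 108-kinase selectivity panel. Each kinase was tested with inhibitor at 0.1 and 1.0 micromolar, and activity was recorded as percent inhibition.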

[6] = molecular target: Dual specificity mitogen-activated protein kinase kinase 1 (Homo sapiens) (UniProt Q02750); assay: Inhibition of MEK1 at 1 uM; values are per cent of control
[7] = molecular target: T3, Tyrosine-protein kinase JAK3 (Homo sapiens) (UniProt P52333); assay: Inhibition of JAK3 at 1 uM
T3 sequence (whole entry): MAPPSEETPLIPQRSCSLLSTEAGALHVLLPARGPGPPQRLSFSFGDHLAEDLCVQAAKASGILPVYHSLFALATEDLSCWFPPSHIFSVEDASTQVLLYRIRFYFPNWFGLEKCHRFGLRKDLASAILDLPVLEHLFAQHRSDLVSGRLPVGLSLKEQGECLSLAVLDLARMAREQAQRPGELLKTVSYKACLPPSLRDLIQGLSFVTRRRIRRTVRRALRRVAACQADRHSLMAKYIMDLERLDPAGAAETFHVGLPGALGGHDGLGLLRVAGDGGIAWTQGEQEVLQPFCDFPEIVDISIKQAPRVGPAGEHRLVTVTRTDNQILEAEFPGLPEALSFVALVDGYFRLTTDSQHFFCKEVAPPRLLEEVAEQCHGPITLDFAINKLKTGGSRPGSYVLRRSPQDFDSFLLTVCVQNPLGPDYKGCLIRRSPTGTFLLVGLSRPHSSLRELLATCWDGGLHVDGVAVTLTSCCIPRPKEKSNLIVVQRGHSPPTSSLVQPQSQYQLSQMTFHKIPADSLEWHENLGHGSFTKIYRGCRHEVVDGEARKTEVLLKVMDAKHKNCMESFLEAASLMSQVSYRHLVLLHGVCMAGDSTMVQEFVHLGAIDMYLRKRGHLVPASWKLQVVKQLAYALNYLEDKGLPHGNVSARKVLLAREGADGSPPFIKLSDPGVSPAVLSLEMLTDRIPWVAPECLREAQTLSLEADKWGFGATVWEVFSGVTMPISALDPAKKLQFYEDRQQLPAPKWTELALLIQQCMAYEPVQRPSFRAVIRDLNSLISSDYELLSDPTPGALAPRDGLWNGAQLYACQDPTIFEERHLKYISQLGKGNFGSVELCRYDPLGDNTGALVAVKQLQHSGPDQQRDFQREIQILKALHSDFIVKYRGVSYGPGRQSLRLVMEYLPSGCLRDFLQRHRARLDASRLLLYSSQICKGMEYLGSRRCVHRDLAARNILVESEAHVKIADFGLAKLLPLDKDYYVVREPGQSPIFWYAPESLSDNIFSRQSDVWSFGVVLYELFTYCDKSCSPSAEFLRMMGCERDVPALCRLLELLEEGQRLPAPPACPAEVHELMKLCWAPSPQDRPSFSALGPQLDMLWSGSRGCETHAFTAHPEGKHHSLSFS
In short: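 Each selected inhibitor was tested at two concentrations, 0.1 and 1.0 micromolar. Values are reported as inhibition at each concentration.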

[8] = molecular target: Tyrosine-protein kinase Fes/Fps (Homo sapiens) (UniProt P07332); assay: Inhibition of Fes at 0.1 uM; values are per cent of control
Sequence of Tyrosine-protein kinase Fes/Fps (Homo sapiens) (P07332 whole entry): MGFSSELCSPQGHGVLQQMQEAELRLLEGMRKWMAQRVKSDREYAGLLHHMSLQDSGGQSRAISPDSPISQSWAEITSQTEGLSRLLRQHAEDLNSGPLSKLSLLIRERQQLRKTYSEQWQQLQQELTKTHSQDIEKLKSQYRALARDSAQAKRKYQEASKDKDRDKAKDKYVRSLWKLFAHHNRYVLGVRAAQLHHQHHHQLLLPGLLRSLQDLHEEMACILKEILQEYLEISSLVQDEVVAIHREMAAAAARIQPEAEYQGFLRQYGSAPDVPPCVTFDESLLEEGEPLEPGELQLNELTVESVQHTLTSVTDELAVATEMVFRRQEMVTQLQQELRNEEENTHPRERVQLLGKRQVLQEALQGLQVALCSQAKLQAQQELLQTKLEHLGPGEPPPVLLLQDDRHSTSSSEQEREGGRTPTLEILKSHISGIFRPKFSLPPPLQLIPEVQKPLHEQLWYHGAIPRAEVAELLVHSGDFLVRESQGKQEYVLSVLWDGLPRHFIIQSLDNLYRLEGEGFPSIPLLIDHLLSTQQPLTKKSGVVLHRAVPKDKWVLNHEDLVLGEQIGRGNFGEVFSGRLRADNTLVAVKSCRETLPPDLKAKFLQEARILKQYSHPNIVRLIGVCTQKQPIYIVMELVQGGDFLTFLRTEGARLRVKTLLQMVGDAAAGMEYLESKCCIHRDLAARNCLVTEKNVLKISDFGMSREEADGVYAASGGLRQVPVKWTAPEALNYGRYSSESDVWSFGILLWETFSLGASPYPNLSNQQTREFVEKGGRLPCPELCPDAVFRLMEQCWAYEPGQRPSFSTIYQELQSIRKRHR

Sequence of Serine/threonine-protein kinase SIK1 (Homo sapiens) (P57059 whole entry): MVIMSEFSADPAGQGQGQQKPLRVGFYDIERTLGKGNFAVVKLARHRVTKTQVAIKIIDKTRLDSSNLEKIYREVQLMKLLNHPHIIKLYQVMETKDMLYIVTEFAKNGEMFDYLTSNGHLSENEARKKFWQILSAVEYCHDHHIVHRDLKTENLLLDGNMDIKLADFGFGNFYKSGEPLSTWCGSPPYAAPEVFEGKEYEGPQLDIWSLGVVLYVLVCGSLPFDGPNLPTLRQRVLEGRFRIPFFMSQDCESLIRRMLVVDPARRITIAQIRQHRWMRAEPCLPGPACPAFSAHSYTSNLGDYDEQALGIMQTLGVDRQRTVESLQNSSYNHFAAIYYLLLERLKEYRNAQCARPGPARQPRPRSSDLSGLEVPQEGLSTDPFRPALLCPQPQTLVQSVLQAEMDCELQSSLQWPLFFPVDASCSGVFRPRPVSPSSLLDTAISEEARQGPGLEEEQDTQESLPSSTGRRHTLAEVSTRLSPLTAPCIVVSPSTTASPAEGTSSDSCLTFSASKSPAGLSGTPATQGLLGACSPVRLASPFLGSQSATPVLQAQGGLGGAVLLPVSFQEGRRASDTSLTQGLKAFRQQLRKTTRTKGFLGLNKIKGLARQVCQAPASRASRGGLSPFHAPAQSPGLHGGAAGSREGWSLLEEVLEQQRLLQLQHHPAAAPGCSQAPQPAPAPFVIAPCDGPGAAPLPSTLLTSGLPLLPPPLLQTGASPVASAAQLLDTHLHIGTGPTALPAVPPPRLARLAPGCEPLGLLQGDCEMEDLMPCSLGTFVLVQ
Sequence of Ribosomal protein S6 kinase alpha-4 (Homo sapiens) (O75676 whole entry, looked up): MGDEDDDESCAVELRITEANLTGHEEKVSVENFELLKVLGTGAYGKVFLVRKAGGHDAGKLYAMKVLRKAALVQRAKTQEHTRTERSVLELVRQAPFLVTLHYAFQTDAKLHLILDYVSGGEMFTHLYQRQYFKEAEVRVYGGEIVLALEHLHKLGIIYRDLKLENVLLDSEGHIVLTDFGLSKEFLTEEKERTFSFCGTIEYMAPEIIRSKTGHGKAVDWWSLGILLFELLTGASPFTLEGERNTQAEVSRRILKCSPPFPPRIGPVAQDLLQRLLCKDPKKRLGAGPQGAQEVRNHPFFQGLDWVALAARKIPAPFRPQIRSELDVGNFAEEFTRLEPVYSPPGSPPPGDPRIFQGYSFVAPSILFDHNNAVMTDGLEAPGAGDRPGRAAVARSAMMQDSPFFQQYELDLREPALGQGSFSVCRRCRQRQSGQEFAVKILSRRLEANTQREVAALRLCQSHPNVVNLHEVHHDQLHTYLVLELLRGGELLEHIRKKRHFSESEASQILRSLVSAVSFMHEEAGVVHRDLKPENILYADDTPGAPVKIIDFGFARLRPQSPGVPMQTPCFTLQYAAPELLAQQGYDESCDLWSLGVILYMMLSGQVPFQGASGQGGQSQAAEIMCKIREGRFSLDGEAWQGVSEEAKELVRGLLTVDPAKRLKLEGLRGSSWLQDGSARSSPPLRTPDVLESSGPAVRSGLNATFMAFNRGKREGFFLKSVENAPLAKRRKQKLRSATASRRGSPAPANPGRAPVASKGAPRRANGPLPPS
Sequence of BDNF/NT-3 growth factors receptor (Homo sapiens) (Q16620 32-822 limits assumed): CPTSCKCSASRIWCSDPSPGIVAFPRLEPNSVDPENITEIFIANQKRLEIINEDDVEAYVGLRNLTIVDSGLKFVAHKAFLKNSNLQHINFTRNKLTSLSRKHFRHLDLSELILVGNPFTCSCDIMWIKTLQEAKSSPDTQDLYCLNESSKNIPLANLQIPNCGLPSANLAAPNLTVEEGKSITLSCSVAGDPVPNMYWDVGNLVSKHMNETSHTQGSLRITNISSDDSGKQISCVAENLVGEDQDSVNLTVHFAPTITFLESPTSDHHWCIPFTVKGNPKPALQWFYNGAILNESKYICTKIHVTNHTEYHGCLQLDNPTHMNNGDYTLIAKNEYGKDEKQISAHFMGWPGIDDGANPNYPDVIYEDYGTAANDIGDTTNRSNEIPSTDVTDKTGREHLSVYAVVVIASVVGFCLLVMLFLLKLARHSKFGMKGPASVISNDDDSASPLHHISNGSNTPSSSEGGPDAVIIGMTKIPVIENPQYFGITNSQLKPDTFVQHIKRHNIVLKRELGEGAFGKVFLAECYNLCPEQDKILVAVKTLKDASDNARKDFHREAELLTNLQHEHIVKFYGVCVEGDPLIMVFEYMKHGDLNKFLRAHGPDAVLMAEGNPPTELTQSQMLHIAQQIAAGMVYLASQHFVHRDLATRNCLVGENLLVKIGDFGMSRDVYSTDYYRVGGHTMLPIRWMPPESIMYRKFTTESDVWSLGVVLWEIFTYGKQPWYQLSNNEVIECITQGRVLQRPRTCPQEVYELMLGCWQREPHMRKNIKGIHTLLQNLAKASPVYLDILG
Sequence of Dual specificity mitogen-activated protein kinase kinase 1 (Homo sapiens) (Q02750 whole entry): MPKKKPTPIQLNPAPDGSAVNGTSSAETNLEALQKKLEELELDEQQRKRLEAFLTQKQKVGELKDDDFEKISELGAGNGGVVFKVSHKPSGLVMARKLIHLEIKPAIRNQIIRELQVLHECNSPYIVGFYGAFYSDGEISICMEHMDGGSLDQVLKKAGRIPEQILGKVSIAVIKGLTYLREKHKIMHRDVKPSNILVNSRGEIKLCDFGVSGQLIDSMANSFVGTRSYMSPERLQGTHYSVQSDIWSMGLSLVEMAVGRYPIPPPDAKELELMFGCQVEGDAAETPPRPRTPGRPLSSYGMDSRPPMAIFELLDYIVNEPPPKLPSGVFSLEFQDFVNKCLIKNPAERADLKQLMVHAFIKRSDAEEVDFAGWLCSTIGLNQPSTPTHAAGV

Row | SMILES | residual activity [1] [%] | residual activity [2] [%] | residual activity [3] [%] | residual activity [4] [%] | inhibition [5] [%] | residual activity [6] [%] | inhibition [7] [%] | residual activity [8] [%]
1 | Cc1ccc2cc(-c3n[nH]c4ccc(NC5CCNC5)cc34)[nH]c2c1 (stereo unspecified) | 18 | 93 | 2 | 99 | 2 | 13 | 8 | 3
2 | Cc1ccc2cc(-c3n[nH]c4ccc(NC5CCN(Cc6ccccc6)CC5)cc34)[nH]c2c1 | 43 | 93 | 1 | 103 | 91 | 87 | 5 | 28
